# Test results: BindingDB's records for doi:10.1016/j.ejmech.2019.111611 (The University of Queensland, 2019)
# Target: T1, Fe(3+)-Zn(2+) purple acid phosphatase (Phaseolus vulgaris, UniProt P80366)
# T1 sequence (P80366 whole entry): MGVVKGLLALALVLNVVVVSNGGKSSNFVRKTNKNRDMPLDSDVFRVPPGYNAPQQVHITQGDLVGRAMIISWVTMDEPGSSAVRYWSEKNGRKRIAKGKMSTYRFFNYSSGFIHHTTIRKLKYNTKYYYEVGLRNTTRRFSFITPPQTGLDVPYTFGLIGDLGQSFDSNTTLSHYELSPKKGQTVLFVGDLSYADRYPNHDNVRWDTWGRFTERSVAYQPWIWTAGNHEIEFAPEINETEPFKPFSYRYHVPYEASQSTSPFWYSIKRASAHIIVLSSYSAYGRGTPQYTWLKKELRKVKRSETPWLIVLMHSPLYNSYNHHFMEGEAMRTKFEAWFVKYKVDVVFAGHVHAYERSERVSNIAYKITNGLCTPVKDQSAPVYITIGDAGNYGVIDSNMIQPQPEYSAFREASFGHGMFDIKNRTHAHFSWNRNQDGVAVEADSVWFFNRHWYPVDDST
# Assay: Competitive inhibition of red kidney bean PAP using varying levels of pNPP as substrate measured at pH 6.2 by UV-vis spectrophotometric analysis
# In short: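 Red kidney bean PAP (rkbPAP), purified, at 8.4 nM. p-NPP 1–15 mM in 0.1 M MES pH 6.2 with 25% DMSO, 25 °C. p-Nitrophenol formation followed at 405 nm (Δε 1834.4 mol−1 L cm−1). Inhibitor concentration varied; competitive constant Kic from non-linear regression using a general inhibition equation.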
row,Ki,Compound
1,4500 nM,CCCCCCCCCCCCOC(c1cccc2ccccc12)P(=O)(O)O (stereo unspecified)
2,14000 nM,CCCCCCCCCCCCCCCCCCCCCCOC(c1cccc2ccccc12)P(=O)(O)O (stereo unspecified)
3,800 nM,CCCCCCCCCCCCCCCCCCCCOC(c1cccc2ccccc12)P(=O)(O)O (stereo unspecified)
4,500 nM,CCCCCCCCCCCCCCCCCCOC(c1cccc2ccccc12)P(=O)(O)O (stereo unspecified)
5,200 nM,CCCCCCCCCCCCCCOC(c1cccc2ccccc12)P(=O)(O)O (stereo unspecified)
6,400 nM,CCCCCCCCCCCCCCCCOC(c1cccc2ccccc12)P(=O)(O)O (stereo unspecified)
